{"source": "ChEMBL document CHEMBL5705905", "about": "“Pharmacological targeting of kinases MST1 and MST2 augments tissue repair and regeneration” (Sci Transl Med, 2016)", "key": {"[1]": {"target": "Hepatocyte growth factor receptor (Homo sapiens) (UniProt P08581)", "assay": "Inhibition of MET (unknown origin) assessed as remaining activity at 1 uM by Kinome scan method relative to control"}, "[2]": {"tested_on": "Tyrosine-protein kinase ABL1 (Homo sapiens), P00519 [F317L]", "assay": "Inhibition of phosphorylated ABL1 F317L mutant (unknown origin) assessed as remaining activity at 1 uM by Kinome scan method relative to control"}, "[3]": {"target": "Serine/threonine-protein kinase mTOR (Homo sapiens) (UniProt P42345)", "assay": "Inhibition of MTOR (unknown origin) assessed as remaining activity at 1 uM by Kinome scan method relative to control"}, "Mus musculus [4]": {"tested_on": "Mus musculus", "assay": "In vivo inhibition of MST1/2 in wild-type Mst1fl/fl Mst2fl/fl mouse assessed as decrease in YAP phosphorylation level at 1 mg/kg, ip administrated daily for 7 days by immunoblot analysis", "assay_type": "functional, organism-based", "conditions": "Liver, time 7.0 day"}, "[5]": {"target": "Mitogen-activated protein kinase kinase kinase kinase 2 (Homo sapiens) (UniProt Q12851)", "sequence (Q12851 whole entry)": "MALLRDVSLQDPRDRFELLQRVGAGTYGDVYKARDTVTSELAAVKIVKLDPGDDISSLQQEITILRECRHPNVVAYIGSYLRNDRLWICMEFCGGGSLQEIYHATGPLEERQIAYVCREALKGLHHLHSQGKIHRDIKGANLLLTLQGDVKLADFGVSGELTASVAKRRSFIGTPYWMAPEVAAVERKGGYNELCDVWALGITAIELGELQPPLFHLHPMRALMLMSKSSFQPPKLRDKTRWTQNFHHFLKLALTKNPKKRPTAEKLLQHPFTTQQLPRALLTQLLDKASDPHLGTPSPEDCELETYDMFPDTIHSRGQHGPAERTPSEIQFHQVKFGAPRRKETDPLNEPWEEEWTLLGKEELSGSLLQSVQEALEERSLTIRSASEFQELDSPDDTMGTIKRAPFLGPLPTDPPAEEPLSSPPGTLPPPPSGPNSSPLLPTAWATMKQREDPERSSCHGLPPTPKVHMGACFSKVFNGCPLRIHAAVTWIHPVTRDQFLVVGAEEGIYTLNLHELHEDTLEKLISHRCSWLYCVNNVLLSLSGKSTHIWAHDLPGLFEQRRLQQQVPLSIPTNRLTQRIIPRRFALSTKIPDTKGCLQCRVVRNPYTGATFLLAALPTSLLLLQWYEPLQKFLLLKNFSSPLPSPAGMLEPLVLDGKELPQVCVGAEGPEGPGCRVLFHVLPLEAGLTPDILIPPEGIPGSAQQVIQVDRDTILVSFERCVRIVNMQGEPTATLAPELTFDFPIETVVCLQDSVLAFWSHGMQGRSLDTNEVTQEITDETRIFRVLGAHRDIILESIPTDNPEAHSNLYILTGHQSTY", "assay": "Inhibition of MAP4K2 (unknown origin) assessed as remaining activity at 1 uM by Kinome scan method relative to control"}, "[6]": {"target": "T1, Serine/threonine-protein kinase 4 (Homo sapiens, UniProt Q13043)", "T1 sequence (Q13043 whole entry)": "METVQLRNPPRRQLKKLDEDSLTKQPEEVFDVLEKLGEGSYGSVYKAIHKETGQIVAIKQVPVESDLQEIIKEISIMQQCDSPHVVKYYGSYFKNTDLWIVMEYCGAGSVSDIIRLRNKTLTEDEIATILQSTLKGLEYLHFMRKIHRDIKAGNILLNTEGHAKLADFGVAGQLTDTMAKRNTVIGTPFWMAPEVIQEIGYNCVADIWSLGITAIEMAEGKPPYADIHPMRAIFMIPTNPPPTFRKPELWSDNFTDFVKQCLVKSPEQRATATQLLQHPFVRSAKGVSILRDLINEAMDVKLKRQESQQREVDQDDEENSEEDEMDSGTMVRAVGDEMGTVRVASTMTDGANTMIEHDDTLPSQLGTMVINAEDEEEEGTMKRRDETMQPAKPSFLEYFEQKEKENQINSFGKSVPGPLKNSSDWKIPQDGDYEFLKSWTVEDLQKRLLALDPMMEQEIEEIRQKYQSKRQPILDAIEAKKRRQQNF", "assay": "Inhibition of recombinant His-tagged full-length MST1 (unknown origin) expressing in Escherichia coli assessed as MOB1a phosphorylation level incubated for 30 min in the presence of 100 uM ATP by immunoblot analysis"}, "[7]": {"tested_on": "Tyrosine-protein kinase ABL1 (Homo sapiens), P00519 [H396P]", "assay": "Inhibition of phosphorylated ABL1 H396P mutant (unknown origin) assessed as remaining activity at 1 uM by Kinome scan method relative to control"}, "[8]": {"target": "Serine/threonine-protein kinase 16 (Homo sapiens) (UniProt O75716)", "assay": "Inhibition of STK16 (unknown origin) assessed as remaining activity at 1 uM by Kinome scan method relative to control"}, "[9]": {"target": "Serine/threonine-protein kinase D1 (Homo sapiens) (UniProt Q15139)", "sequence (Q15139 whole entry)": "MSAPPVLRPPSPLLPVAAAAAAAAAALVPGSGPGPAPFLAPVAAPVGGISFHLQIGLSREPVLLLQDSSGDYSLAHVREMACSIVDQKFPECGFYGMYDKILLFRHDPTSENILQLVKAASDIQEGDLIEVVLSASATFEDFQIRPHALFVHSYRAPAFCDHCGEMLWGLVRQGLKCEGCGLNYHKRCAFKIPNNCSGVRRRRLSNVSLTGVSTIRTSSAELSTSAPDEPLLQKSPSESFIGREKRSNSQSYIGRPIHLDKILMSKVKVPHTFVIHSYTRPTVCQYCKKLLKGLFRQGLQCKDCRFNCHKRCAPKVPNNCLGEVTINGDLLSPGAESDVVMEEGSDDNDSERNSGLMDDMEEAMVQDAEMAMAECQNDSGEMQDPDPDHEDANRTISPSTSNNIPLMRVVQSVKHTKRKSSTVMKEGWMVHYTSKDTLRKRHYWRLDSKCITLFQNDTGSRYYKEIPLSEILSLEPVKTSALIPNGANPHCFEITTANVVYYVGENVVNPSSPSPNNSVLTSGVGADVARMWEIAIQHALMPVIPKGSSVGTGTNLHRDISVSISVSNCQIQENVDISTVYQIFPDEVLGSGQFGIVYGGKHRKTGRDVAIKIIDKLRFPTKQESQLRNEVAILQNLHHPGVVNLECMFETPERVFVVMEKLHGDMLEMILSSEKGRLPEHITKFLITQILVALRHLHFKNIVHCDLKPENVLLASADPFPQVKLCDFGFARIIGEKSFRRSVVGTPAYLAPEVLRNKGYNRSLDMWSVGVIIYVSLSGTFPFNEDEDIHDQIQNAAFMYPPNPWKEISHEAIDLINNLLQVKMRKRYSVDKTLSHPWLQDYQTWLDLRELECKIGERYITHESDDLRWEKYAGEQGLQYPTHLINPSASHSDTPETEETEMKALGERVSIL", "assay": "Inhibition of PRKD1 (unknown origin) assessed as remaining activity at 1 uM by Kinome scan method relative to control"}, "[10]": {"tested_on": "Receptor-type tyrosine-protein kinase FLT3 (Homo sapiens), P36888 [D835H]", "assay": "Inhibition of FLT3 D835H mutant (unknown origin) assessed as remaining activity at 1 uM by Kinome scan method relative to control"}, "[11]": {"target": "Fibroblast growth factor receptor 4 (Homo sapiens) (UniProt P22455)", "sequence (P22455 22-802 limits assumed)": "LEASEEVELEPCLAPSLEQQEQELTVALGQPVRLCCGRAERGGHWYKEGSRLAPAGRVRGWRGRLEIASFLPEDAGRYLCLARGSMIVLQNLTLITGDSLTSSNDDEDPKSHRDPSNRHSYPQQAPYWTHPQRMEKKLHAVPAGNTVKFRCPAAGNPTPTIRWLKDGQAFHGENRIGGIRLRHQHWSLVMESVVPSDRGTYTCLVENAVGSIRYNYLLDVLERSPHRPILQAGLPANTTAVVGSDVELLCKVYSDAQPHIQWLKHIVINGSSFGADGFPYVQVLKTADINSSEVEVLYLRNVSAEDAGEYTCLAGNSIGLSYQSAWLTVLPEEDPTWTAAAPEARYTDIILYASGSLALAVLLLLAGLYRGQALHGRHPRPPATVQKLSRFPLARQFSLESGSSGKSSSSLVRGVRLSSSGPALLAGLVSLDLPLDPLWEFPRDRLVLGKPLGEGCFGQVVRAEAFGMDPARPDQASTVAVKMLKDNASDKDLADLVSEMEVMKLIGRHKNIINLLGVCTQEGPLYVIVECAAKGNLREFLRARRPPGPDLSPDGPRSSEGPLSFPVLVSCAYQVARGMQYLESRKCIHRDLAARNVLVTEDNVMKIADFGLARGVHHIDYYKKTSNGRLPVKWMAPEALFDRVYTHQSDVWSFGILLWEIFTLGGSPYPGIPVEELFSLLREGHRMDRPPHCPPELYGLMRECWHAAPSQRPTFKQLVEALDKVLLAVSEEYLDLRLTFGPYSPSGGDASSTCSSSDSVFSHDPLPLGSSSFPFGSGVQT", "assay": "Inhibition of FGFR4 (unknown origin) assessed as remaining activity at 1 uM by Kinome scan method relative to control"}, "[12]": {"tested_on": "Serine/threonine-protein kinase B-raf (Homo sapiens), P15056 [V600E]", "sequence (P15056 whole entry V600E)": "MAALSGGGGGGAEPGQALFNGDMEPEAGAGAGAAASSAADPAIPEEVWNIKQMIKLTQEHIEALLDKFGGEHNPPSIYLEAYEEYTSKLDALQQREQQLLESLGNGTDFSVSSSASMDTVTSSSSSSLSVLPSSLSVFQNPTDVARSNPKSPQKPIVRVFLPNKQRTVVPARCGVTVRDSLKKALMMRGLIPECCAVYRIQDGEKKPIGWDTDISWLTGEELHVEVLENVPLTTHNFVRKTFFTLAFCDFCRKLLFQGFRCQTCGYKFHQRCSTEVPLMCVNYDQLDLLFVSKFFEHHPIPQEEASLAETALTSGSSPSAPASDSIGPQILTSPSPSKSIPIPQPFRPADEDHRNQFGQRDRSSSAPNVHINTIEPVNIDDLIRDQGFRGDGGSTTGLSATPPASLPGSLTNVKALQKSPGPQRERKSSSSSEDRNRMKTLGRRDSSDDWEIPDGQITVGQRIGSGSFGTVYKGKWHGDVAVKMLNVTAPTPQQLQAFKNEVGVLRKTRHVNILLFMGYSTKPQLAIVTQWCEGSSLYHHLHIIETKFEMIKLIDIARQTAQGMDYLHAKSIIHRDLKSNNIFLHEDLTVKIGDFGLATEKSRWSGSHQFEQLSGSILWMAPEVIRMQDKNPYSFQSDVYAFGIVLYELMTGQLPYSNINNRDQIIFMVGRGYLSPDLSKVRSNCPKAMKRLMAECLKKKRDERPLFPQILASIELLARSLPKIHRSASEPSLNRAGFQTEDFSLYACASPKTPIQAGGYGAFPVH", "assay": "Inhibition of BRAF V600E mutant (unknown origin) assessed as remaining activity at 1 uM by Kinome scan method relative to control", "in_short": "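Active-site-dependent competition-binding (KINOMEscan) panel of 468 kinases, test compound at 1 μM (from a 10 mM DMSO stock). Read-out is ctrl% = (test signal − positive control signal)/(negative control signal − positive control signal) × 100. DMSO is the negative control (100%) and a control compound is the positive control (0%). Lower ctrl% means tighter binding.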"}, "[13]": {"assay": "Apparent volume of distribution in male Sprague-Dawley rat at 5 mg/kg, iv measured for 24 hrs by LC-MS/MS analysis", "assay_type": "ADME, organism-based", "conditions": "in vivo, read-out: Vz", "in_short": "(§1)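 Sprague-Dawley rats, single intravenous or oral dose. Parameters (half-life, AUC, bioavailability) reported in a supplementary table.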"}, "[14]": {"assay": "Clearance in male Sprague-Dawley rat at 5 mg/kg, iv measured for 24 hrs by LC-MS/MS analysis", "assay_type": "ADME, organism-based", "conditions": "in vivo", "in_short": "as §1"}, "[15]": {"target": "Non-receptor tyrosine-protein kinase TYK2 (Homo sapiens, UniProt P29597)", "assay": "Inhibition of TYK2 JH1domain-catalytic (unknown origin) in presence of ATP by enzymatic assay"}, "[16]": {"assay": "Inhibition of recombinant His-tagged full-length MST1 Y101F/D109A mutant (unknown origin) expressing in Escherichia coli assessed as MOB1 phosphorylation level incubated for 15 min by immunoblot analysis", "parameters": "species or system Homo sapiens"}, "[17]": {"target": "Serine/threonine-protein kinase DCLK1 (Homo sapiens) (UniProt O15075)", "sequence (O15075 whole entry)": "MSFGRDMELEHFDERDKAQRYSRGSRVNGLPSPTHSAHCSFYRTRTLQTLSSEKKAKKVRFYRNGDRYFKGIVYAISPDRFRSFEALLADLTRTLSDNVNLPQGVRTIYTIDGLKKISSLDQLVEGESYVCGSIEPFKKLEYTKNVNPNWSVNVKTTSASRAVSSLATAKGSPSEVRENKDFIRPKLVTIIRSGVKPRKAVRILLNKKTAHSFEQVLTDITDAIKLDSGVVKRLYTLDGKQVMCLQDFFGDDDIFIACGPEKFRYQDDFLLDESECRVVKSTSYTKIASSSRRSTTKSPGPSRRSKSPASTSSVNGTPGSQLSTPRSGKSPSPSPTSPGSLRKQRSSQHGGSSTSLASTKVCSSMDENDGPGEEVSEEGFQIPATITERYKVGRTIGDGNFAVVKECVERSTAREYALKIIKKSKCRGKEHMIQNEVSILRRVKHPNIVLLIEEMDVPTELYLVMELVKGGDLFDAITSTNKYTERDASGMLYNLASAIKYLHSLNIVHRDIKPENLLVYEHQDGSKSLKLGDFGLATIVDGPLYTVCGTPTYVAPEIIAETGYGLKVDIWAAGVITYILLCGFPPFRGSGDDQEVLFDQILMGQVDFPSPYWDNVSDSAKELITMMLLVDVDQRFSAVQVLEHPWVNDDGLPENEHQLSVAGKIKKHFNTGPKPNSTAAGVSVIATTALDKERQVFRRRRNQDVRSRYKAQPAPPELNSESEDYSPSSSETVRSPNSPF", "assay": "Inhibition of DCAMKL1 (unknown origin) assessed as remaining activity at 1 uM by Kinome scan method relative to control", "in_short": "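Active-site-dependent competition-binding assay (KINOMEscan) across a 468-kinase panel, with the inhibitor tested at 1 μM from a 10 mM DMSO stock. Read-out is ctrl% = (test signal − positive control)/(negative control − positive control) × 100. DMSO is the negative control (100%) and a control compound the positive control (0%). Lower ctrl% means tighter binding.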"}, "Mus musculus [18]": {"tested_on": "Mus musculus", "assay": "Protection against APAP induced liver injury in mouse assessed as increase in survival rate at 1 mg/kg, ip administered at 2.5 hrs in the presence of NAC […]", "assay_type": "functional", "in_short": "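Wild-type mice given oral APAP 400 mg/kg, then i.p. vehicle, NAC 250 mg/kg, 1 mg/kg test agent, or NAC plus test agent at 1.5 or 2.5 h. Mortality was tracked with n = 10–11 per group, Mantel-Cox test. Separately, TUNEL was done on liver after 200 mg/kg APAP with treatment at 2.5 h.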"}, "[19]": {"target": "Serine/threonine-protein kinase PAK 3 (Homo sapiens) (UniProt O75914)", "sequence (O75914 whole entry, looked up)": "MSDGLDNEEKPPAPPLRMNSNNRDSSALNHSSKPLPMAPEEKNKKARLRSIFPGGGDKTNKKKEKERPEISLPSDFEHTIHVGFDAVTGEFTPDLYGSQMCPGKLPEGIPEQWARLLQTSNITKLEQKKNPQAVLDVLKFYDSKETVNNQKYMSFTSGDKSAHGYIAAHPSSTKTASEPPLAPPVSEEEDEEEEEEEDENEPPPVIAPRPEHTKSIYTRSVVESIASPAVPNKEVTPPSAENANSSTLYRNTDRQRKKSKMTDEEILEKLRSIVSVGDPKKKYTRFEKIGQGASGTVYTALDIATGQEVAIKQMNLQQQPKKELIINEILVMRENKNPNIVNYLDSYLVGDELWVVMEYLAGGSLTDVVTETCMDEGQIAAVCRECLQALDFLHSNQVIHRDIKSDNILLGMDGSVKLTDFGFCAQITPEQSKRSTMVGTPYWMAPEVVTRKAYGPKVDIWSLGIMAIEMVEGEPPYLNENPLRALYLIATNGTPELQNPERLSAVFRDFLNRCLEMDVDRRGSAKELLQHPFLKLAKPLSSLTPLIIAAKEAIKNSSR", "assay": "Inhibition of PAK3 (unknown origin) assessed as remaining activity at 1 uM by Kinome scan method relative to control"}, "[20]": {"tested_on": "Epidermal growth factor receptor (Homo sapiens), P00533 [UNDEFINED MUTATION]", "assay": "Inhibition of EGFR S752-I759del mutant (unknown origin) assessed as remaining activity at 1 uM by Kinome scan method relative to control"}, "Aurora kinase B": {"target": "Aurora kinase B (Homo sapiens, UniProt Q96GD4)", "sequence (Q96GD4 whole entry)": "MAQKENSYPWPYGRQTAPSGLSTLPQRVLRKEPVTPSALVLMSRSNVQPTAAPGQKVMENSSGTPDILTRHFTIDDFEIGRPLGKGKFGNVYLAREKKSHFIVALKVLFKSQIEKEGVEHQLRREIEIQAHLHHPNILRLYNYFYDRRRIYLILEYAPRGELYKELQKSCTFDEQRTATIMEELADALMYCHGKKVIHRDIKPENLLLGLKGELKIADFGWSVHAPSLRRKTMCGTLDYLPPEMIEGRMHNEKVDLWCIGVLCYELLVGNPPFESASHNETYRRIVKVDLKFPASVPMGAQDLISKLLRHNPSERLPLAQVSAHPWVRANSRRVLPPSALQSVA", "assay": "Binding affinity to AURKB (unknown origin) assessed as dissociation constant"}, "[21]": {"assay": "AUC (0 to t) in male Sprague-Dawley rat at 5 mg/kg, iv measured for 24 hrs by LC-MS/MS analysis", "assay_type": "ADME, organism-based", "conditions": "in vivo", "in_short": "as §1"}}, "note": "pIC50, pKd: −log10 of the molar value. Active and inactive are the calls of the source. No cut-off for these calls is given here."}
{"smiles": "CN1C(=O)c2sccc2N(C)c2nc(Nc3ccc(S(N)(=O)=O)cc3)ncc21", "values": [{"measurement": "Activity", "setting": "[1]", "result": 100, "unit": "%"}, {"measurement": "Activity", "setting": "[2]", "result": 14, "unit": "%"}, {"measurement": "Activity", "setting": "[3]", "result": 84, "unit": "%"}, {"measurement": "inhibition", "setting": "Mus musculus [4]", "result": "Active"}, {"measurement": "Activity", "setting": "[5]", "result": 77, "unit": "%"}, {"measurement": "pIC50", "setting": "[6]", "result": 5.91}, {"measurement": "Activity", "setting": "[7]", "result": 14, "unit": "%"}, {"measurement": "Activity", "setting": "[8]", "result": 50, "unit": "%"}, {"measurement": "Activity", "setting": "[9]", "result": 98, "unit": "%"}, {"measurement": "Activity", "setting": "[10]", "result": 67, "unit": "%"}, {"measurement": "Activity", "setting": "[11]", "result": 100, "unit": "%"}, {"measurement": "Activity", "setting": "[12]", "result": 100, "unit": "%"}, {"measurement": "Vd", "setting": "[13]", "result": 7.1, "unit": "L/kg"}, {"measurement": "clearance", "setting": "[14]", "result": 65.8, "unit": "mL/min/kg"}, {"measurement": "pIC50", "setting": "[15]", "result": 8.72}, {"measurement": "pIC50", "setting": "[16]", "result": 5.86}, {"measurement": "Activity", "setting": "[17]", "result": 8.3, "unit": "%"}, {"measurement": "Activity", "setting": "Mus musculus [18]", "result": "~40", "unit": "%"}, {"measurement": "Activity", "setting": "[19]", "result": 100, "unit": "%"}, {"measurement": "Activity", "setting": "[20]", "result": 100, "unit": "%"}, {"measurement": "pKd", "setting": "Aurora kinase B", "result": 7.40}, {"measurement": "AUC(0-t) at 24 h", "setting": "[21]", "result": 1260, "unit": "ng·h/mL"}]}
